Experimental data of several laboratories.
Each line is one published result; the experiments were not run side by side.
Target: NUAK family SNF1-like kinase 1 (NUAK1, Homo sapiens, UniProt O60285)
Observed: enzyme activity
Mode: inhibitor
Residues used in one study (O60285 1-661): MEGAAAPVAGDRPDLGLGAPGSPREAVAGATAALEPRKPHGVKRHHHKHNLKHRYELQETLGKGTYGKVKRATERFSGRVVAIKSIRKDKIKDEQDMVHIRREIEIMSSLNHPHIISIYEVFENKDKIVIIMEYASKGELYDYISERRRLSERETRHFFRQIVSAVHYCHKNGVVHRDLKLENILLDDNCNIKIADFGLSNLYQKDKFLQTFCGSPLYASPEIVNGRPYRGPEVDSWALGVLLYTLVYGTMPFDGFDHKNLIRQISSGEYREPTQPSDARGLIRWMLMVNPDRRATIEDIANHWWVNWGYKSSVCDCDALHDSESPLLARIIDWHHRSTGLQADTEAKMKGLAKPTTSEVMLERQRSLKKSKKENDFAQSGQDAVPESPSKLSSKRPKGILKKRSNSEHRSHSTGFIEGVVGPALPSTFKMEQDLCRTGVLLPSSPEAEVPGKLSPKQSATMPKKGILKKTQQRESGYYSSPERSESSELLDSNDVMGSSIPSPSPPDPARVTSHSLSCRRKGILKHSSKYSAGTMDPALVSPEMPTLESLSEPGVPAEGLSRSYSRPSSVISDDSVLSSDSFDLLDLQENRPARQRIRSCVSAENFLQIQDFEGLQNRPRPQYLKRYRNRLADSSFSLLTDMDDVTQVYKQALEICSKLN

| SMILES | test | setting | remaining activity |
| --- | --- | --- | --- |
| O=C(Nc1cccc(Nc2ncc(Br)c(NCCc3cnc[nH]3)n2)c1)N1CCCC1 | radiometric | 1 µM | 1% |
| CC(C)(C)c1nc(-c2cccc(NS(=O)(=O)c3c(F)cccc3F)c2F)c(-c2ccnc(N)n2)s1 | radiometric | 1 µM | 101% |
| O=C(Nc1cnn(-c2csc(C(=O)NC3COC3)c2)c1)Nc1ccccc1Cl |  | 5 µM | 97.9% |
| CC(C)(O)[C@H]1CC[C@H](Nc2ccc3ncc(-c4cccc(C(F)(F)F)c4)n3n2)CC1 |  | 1 µM | 72% |
| Oc1cccc(-c2nc(N3CCOCC3)c3oc4ncccc4c3n2)c1 |  | 10 µM | 98% |
| COc1cc(Nc2cnc(C#N)c(O[C@H](C)CN(C)C)n2)ncc1-c1cnn(C)c1 | radiometric | 10 µM | 7% |
| Cc1nn(CC(F)(F)F)cc1Nc1nccc(NCCCNC(=O)C2CCC2)n1 | radiometric | 1 µM | 86% |
| Cc1cnc(NC2CCOCC2)nc1-n1cnc(C(=O)NC(CN)c2cc(F)cc(Cl)c2)c1 (stereo not drawn) | radiometric | 1 µM | 67% |
| NS(=O)(=O)c1ccc(CNc2nc(Nc3cccc(CN4CCOCC4)c3)ncc2C2CC2)cc1 | radiometric | 1 µM | 83% |
| COc1cc(Cl)c(C(=O)N[C@@H](CN[C@H]2CC[C@@H](N)CC2)Cc2ccc(C#N)cc2)cc1-c1ccc(CN[C@H](C)c2ccc(C)cc2)o1 |  | 1 µM | 92% |
| Cc1sc(C(=O)NC2COC2)cc1-n1cc(NC(=O)Nc2c(F)cccc2Cl)cn1 |  | 10 µM | 96.9% |
| CC(C)(C)c1nc2c(s1)c1nc(N)ncc1c1ccc(NS(=O)(=O)c3c(F)cccc3F)c(F)c12 | radiometric | 1 µM | 95% |
| Cc1ccc(C(=O)Nc2ccc(CN3CCN(C)CC3)c(C(F)(F)F)c2)cc1C#Cc1cnc2cccnn12 |  | 23.5 nM | 85% |
| NS(=O)(=O)c1ccc(CNc2nc(Nc3cccc(NC(=O)N4CCCC4)c3)ncc2C2CC2)cc1 | radiometric | 1 µM | 89% |
| Cn1c(=O)n(-c2ccc(C(C)(C)C#N)cc2)c2c3cc(-c4cnc5ccccc5c4)ccc3ncc21 |  | 10 µM | 44% |
